The values below come from ChEMBL document CHEMBL3272018, “Synthesis of aziridinylallylaminophosphine oxides and sulfides as potential adjuvant cancer chemotherapeutic agents” (J Med Chem, 1976).

The source made the active and inactive calls. The calls are words filed in the database; no cut-off is given here.

In data set [1] the test system is Musca domestica. Nature of the data set: Toxicity in male house fly assessed as lowest dose required to cause complete sterility administered in food. Type of data set: organism-based. As to conditions: in vivo, po.
Data set [2] has as its system Musca domestica. Description: Toxicity in male house fly assessed as lowest dose required to cause complete sterility administered in sugar. In kind it is organism-based. The note with it: in vivo, po.
Data set [3] has as its system L1210. Description: In vivo antitumor activity against mouse L1210 cells in prognostic scoring system assessed as survival rate at 3 mg/kg, qd administered for 15 days. In kind it is functional, organism-based. Set-up: dose 3 mg/kg. In short, it runs like this: (§1)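 L1210 leukaemia in mice, run as an ascites tumour system. Injections were once daily for 9 or 15 days, or as a single dose. Response is the increase in survival time, given as T/C %, treated over untreated controls; a larger value means more activity. Weight change is the treated-group mean minus the control-group mean, in grams.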

Data set [4] relates to Rattus norvegicus. Description: Toxicity in rat allografted with cytoxan-resistant rat Walker 256 cells intramuscularly assessed as change in body weight at 3 mg/kg, qd administered for 5 days. In kind it is organism-based. The note with it: in vivo, im, 120 h. Also on record: dose 3 mg/kg, route intramuscular. In short, it runs like this: (§2)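 Walker 256 carcinoma solid-tumour system in rats (parent line, or the line resistant to cytoxan). Dosing was one injection per day for 5 days. Toxicity was taken as the average net body-weight change of the treated group minus the average net weight change of the untreated tumour-bearing controls, in grams.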

Data set [5] deals with W256. Nature of the data set: Antitumor activity against cytoxan-resistant rat Walker 256 cells intramuscularly allografted in rat assessed as tumor growth inhibition at 25 mg/kg, qd administered for 5 days relative to control. Type of data set: functional. As to conditions: W256, im, 120 h, route intramuscular, read-out: TGI. In short, it runs like this: (§3)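 Dosed once daily for 5 days. Response is tumor progression in treated (T) versus untreated control (C) animals, expressed as T/C percentage. Host weight change is reported as the average net weight change of the test group minus that of the controls, in grams.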

Data set [6] concerns Rattus norvegicus. Description: Toxicity in rat allografted with cytoxan-resistant rat Walker 256 cells intramuscularly assessed as change in body weight at 6 mg/kg, qd administered for 5 days. Also on record: dose 6 mg/kg, route intramuscular. Type of data set: organism-based. As to conditions: in vivo, im, 120 h. In short, it runs like this: as §2
In data set [7] the test system is W256. Description: Antitumor activity against cytoxan-resistant rat Walker 256 cells intramuscularly allografted in rat assessed as survival rate at 3 mg/kg, qd administered for 5 days. In kind it is functional, organism-based. Set-up: dose 3 mg/kg. In short, it runs like this:
(§4)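 Rats bearing Walker 256 carcinoma as a solid tumor; lines 1-8 use a cytoxan-resistant Walker 256 subline. Dosed once daily for 5 days. Treated (T) and untreated control (C) groups are compared, and the response is given as T/C percentage, reflecting increase in survival time. Host weight change is the average weight change of the test group minus that of the controls, in grams.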

For data set [8], the system named is Rattus norvegicus. Nature of the data set: Toxicity in rat allografted with cytoxan-resistant rat Walker 256 cells intramuscularly assessed as change in body weight at 25 mg/kg, qd administered for 5 days. Also on record: dose 25 mg/kg, route intramuscular. The note with it: in vivo, im, 120 h. In kind it is organism-based. In short, it runs like this: as §2

In data set [9] the test system is W256. Nature of the data set: Antitumor activity against cytoxan-resistant rat Walker 256 cells intramuscularly allografted in rat assessed as survival rate at 6 mg/kg, qd administered for 5 days. In kind it is functional, organism-based. Set-up: dose 6 mg/kg. In short, it runs like this: as §4
The subject of data set [10] is Rattus norvegicus. Nature of the data set: Toxicity in rat allografted with rat Walker 256 cells intramuscularly assessed as change in body weight at 12 mg/kg, qd administered for 5 days. Type of data set: organism-based. Set-up: dose 12 mg/kg, route intramuscular. The note with it: in vivo, im, 120 h. In short, it runs like this:
as §2

Data set [11] relates to W256. Nature of the data set: Antitumor activity against rat Walker 256 cells intramuscularly allografted in rat assessed as tumor growth inhibition at 12 mg/kg, qd administered for 5 days relative to control. Type of data set: functional. As to conditions: W256, im, 120 h, route intramuscular, read-out: TGI. In short, it runs like this:
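Walker 256 carcinoma grown as a solid tumour in rats, with one injection daily for 5 days. Response is given as T/C %, the treated-group measure over the untreated-control tumour measure; a smaller value means more activity. Host toxicity is the mean net weight change of treated minus control animals, in grams.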

In data set [12] the test system is W256. Nature of the data set: Antitumor activity against cytoxan-resistant rat Walker 256 cells intramuscularly allografted in rat assessed as survival rate at 25 mg/kg, qd administered for 5 days. Type of data set: functional, organism-based. Set-up: dose 25 mg/kg. In short, it runs like this:
as §4

Data set [13] has as its system W256. Nature of the data set: Antitumor activity against rat Walker 256 cells intramuscularly allografted in rat assessed as tumor growth inhibition. In kind it is functional. As to conditions: W256, im. In short, it runs like this: as §3
Data set [14] concerns W256. Nature of the data set: Antitumor activity against cytoxan-resistant rat Walker 256 cells intramuscularly allografted in rat assessed as tumor growth inhibition at 12 mg/kg, qd administered for 5 days relative to control. In kind it is functional. As to conditions: W256, im, 120 h, route intramuscular, read-out: TGI. In short, it runs like this:
as §3

The test system of data set [15] is L1210. Nature of the data set: In vivo antitumor activity against mouse L1210 cells in prognostic scoring system assessed as survival rate at 7 mg/kg, qd administered for 15 days. Type of data set: functional, organism-based. Also on record: dose 7 mg/kg. In short, it runs like this:
as §1

Data set [16] concerns W256. Description: Antitumor activity against cytoxan-resistant rat Walker 256 cells intramuscularly allografted in rat assessed as survival rate at 12 mg/kg, qd administered for 5 days. In kind it is functional, organism-based. Also on record: dose 12 mg/kg. In short, it runs like this:
as §4

Data set [17] deals with W256. Nature of the data set: Antitumor activity against rat Walker 256 cells intramuscularly allografted in rat assessed as survival rate at 12 mg/kg, qd administered for 5 days. Type of data set: functional, organism-based. Also on record: dose 12 mg/kg. In short, it runs like this: as §4
Data set [18] can be described thus: Toxicity in rat allografted with rat Walker 256 cells intramuscularly. In kind it is organism-based.
Data set [19] has as its system L1210. Description: In vivo antitumor activity against mouse L1210 cells in prognostic scoring system assessed as survival rate at 11 mg/kg, qd administered for 15 days. In kind it is functional, organism-based. Also on record: dose 11 mg/kg. In short, it runs like this: as §1
The test system of data set [20] is L1210. Description: In vivo antitumor activity against mouse L1210 cells in prognostic scoring system assessed as survival rate at 5 mg/kg, qd administered for 15 days. Type of data set: functional, organism-based. Also on record: dose 5 mg/kg. In short, it runs like this: as §1
In data set [21] the test system is Rattus norvegicus. Description: Toxicity in rat allografted with cytoxan-resistant rat Walker 256 cells intramuscularly assessed as change in body weight at 12 mg/kg, qd administered for 5 days. In kind it is organism-based. Set-up: dose 12 mg/kg, route intramuscular. As to conditions: in vivo, im, 120 h. In short, it runs like this: as §2
In data set [22] the test system is W256. Nature of the data set: Antitumor activity against cytoxan-resistant rat Walker 256 cells intramuscularly allografted in rat assessed as tumor growth inhibition at 3 mg/kg, qd administered for 5 days relative to control. Type of data set: functional. The note with it: W256, im, 120 h, route intramuscular, read-out: TGI. In short, it runs like this: as §3

Data set [23] deals with L1210. Description: In vivo antitumor activity against mouse L1210 cells in prognostic scoring system […] at 5 mg/kg, qd administered for 15 days relative to control. Type of data set: functional. As to conditions: L1210, 360 h, read-out: TGI.
The test system of data set [24] is W256. Description: Antitumor activity against cytoxan-resistant rat Walker 256 cells intramuscularly allografted in rat assessed as tumor growth inhibition at 6 mg/kg, qd administered for 5 days relative to control. In kind it is functional. As to conditions: W256, im, 120 h, route intramuscular, read-out: TGI. In short, it runs like this:
as §3

A short description of data set [25]: Therapeutic index, ratio of LD50 for rat allografted with rat Walker 256 cells to ED10 for antitumor activity against rat Walker 256 cells intramuscularly allografted in rat. Type of data set: cell-based. The note with it: read-out: TI. In short, it runs like this: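 Therapeutic index is LD50/ED10 in the Walker 256 solid tumour system. ED10 is the dose giving a 10% tumour weight reduction, with values extrapolated from dose-response data.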

For the compound `C=CCN(C1=CCCCC1)P(=O)(N1CC1)N1CC1`, the Activity in data set [1] and in data set [2] was 1% each time.

As to `C=CCN(CC=C)P(=O)(N(CC=C)CC=C)N1CC1`, the result in [3], in data set [7], in [9], in data set [12], in data set [15] and in data set [16] was Active. For the same compound, the result in data set [17], in [19] and in data set [20] was Active. Further, the Activity is recorded as -1 g in [4]; -7 g in data set [6]; -28 g in [8]; -1 g in data set [10]; -4 g in data set [21]. Further, in data set [5], the inhibition in vivo at 25 mg/kg stood at 52%. The figures for the inhibition in vivo at 12 mg/kg in [11] and in [14] were 0% and 66%, respectively. Further, in data set [13], the ED10 amounted to 2.5 mg/kg. Besides, the median lethal dose (LD50) in data set [18] stood at 75 mg/kg. Also, in data set [22], the inhibition in vivo at 3 mg/kg was 84%. Besides, the inhibition in vivo at 5 mg/kg in data set [23] is 155%. In addition, in [24], the inhibition in vivo at 6 mg/kg was found to be 70%. Also, in data set [25], the selectivity ratio came out at 30.
